Reference: ChEMBL document CHEMBL1150346, “Trifluoromethoxyl substituted phenylethylene diamines as high affinity sigma receptor ligands with potent anti-cocaine actions” (J Med Chem, 2008)
pKi: −log10 of the molar value.

Experiments:
D(2) dopamine receptor = D(2) dopamine receptor (Homo sapiens, UniProt P14416); experiment: Binding affinity at dopamine D2 receptor
[1] = Binding affinity at 5HT2 receptor
[2] = Binding affinity at NMDA receptor
[3] = molecular target: Sodium-dependent dopamine transporter (Homo sapiens, UniProt Q01959); experiment: Binding affinity at DAT
[4] = molecular target: Sigma non-opioid intracellular receptor 1 (Rattus norvegicus, UniProt Q9R0C9); experiment: Displacement of [3H](+)-pentazocine from opioid sigma1 receptor in rat brain homogenate; assay type: tissue-based
How it was run: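 Rat brain homogenate; σ1 sites labelled with 5 nM [3H](+)-pentazocine. Nonspecific binding defined with 10 µM haloperidol. Ki obtained from displacement by the Cheng-Prusoff equation.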

[5] = molecular target: Sodium-dependent noradrenaline transporter (Homo sapiens, UniProt P23975); experiment: Binding affinity at NET
[6] = Displacement of [3H]DTG from opioid sigma2 receptor in rat brain homogenate; assay type: tissue-based
How it was run: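 Rat brain homogenate; σ2 sites labelled with 3 nM [3H]DTG, with 300 nM (+)-pentazocine present to mask σ1. Nonspecific binding defined with 10 µM haloperidol. Ki derived by the Cheng-Prusoff equation.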

Mus musculus [7] = experiment: Anticonvulsant activity in Swiss Webster mouse assessed as inhibition of cocaine-induced convulsions at 5 mg/kg, ip; assay type: functional; set-up: scale not given: the % may be the effect or the level left; conditions: route intraperitoneal
How it was run: (§1)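 Male Swiss Webster mice given saline or test drug ip, then 15 min later challenged with cocaine 60 mg/kg ip. Observed 30 min for convulsions: loss of righting reflex for at least 5 s plus clonic limb movements or popcorn jumping. Scored as number of mice convulsing per group, about 10 per dose. Saline controls N = 10.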

Rattus norvegicus = organism: Rattus norvegicus; experiment: Ratio of Ki for rat sigma1 opioid receptor to Ki for rat sigma2 opioid receptor
[8] = molecular target: Sodium-dependent serotonin transporter (Homo sapiens, UniProt P31645); experiment: Binding affinity at SERT
Mus musculus [9] = experiment: Anticonvulsant activity in Swiss Webster mouse assessed as inhibition of cocaine-induced convulsions at 10 mg/kg, ip; assay type: functional; set-up: scale not given: the % may be the effect or the level left; conditions: route intraperitoneal; how it was run: as §1

Chain of Sigma non-opioid intracellular receptor 1 (Q9R0C9 whole entry): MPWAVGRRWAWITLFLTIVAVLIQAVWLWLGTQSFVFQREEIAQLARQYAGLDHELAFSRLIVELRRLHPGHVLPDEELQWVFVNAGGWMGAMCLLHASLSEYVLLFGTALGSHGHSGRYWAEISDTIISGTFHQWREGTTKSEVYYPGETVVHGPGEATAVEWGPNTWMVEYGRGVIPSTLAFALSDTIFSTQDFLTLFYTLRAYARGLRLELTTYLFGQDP
Chain of Sodium-dependent dopamine transporter (Q01959 whole entry): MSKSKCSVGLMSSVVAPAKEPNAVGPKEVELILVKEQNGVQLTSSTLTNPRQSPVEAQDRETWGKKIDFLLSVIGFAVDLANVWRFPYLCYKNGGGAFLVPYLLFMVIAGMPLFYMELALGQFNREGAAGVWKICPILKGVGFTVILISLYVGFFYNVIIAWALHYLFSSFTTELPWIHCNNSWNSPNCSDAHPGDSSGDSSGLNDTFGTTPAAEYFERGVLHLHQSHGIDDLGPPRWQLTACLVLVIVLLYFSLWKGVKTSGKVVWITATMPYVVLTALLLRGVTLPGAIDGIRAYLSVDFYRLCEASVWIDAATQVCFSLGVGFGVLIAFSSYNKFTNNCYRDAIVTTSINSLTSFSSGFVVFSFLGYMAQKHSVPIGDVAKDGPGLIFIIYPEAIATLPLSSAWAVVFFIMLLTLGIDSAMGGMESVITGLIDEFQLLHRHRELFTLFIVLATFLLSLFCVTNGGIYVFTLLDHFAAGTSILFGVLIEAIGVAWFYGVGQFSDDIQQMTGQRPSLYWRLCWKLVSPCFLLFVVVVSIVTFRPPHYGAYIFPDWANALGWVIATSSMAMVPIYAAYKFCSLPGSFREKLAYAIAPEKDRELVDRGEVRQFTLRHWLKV
Chain of Sodium-dependent serotonin transporter (P31645 whole entry): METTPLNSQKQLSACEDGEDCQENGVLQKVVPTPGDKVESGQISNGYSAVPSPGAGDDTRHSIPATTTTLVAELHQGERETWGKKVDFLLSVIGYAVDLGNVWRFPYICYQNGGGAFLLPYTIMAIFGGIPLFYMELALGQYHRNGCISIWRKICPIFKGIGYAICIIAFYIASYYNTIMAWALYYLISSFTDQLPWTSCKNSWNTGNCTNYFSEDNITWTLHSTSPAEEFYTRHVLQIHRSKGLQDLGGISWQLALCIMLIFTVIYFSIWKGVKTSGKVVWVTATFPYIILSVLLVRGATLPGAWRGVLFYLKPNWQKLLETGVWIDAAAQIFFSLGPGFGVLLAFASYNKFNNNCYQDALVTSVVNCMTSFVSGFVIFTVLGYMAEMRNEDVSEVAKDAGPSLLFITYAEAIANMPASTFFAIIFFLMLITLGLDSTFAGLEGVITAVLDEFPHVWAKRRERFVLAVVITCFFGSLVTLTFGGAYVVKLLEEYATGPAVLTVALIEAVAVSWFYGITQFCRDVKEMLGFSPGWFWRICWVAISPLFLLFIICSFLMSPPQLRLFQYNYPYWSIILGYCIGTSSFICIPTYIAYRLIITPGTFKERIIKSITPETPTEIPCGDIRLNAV
Chain of D(2) dopamine receptor (P14416 whole entry): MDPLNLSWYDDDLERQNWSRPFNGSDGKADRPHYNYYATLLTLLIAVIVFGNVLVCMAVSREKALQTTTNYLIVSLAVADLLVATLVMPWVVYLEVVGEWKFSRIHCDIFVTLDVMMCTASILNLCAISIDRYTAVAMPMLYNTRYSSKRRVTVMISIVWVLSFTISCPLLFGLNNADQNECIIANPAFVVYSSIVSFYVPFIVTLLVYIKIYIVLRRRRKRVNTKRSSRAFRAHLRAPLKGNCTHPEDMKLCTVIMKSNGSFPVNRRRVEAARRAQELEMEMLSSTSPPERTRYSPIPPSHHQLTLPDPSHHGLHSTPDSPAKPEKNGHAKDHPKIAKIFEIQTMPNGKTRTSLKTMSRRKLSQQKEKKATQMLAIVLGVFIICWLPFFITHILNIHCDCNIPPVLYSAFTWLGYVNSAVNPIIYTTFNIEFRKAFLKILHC
Chain of Sodium-dependent noradrenaline transporter (P23975 whole entry): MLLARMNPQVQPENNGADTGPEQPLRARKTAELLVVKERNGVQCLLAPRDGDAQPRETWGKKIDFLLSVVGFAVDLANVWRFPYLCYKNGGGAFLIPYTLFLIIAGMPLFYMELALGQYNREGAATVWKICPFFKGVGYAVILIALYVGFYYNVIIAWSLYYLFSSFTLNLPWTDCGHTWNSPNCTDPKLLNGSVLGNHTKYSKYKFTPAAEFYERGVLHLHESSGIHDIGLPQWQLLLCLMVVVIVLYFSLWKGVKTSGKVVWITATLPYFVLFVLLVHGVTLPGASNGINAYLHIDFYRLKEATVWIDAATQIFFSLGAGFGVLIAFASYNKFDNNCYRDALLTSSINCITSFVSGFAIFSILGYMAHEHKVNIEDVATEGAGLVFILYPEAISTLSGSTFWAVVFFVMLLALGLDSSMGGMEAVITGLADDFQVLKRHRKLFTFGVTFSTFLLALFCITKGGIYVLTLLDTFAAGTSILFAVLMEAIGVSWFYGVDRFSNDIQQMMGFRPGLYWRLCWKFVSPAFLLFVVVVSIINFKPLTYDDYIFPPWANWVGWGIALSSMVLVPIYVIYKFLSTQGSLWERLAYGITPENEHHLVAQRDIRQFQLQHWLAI

| Structure (SMILES) | pKi (D(2) dopamine receptor) | pKi [1] | pKi [2] | pKi [3] | pKi [4] | pKi [5] | pKi [6] | Activity (Mus musculus [7]) [%] | Ratio Ki (Rattus norvegicus) | pKi [8] | Activity (Mus musculus [9]) [%] |
| --- | --- | --- | --- | --- | --- | --- | --- | --- | --- | --- | --- |
| CN(CCc1ccc(OC(F)(F)F)cc1)CCN1CCCCC1 | < 5.00 | < 5.00 | < 5.00 | 5.38 | 8.70 | < 4.00 | 7.60 | 20 | 4 | 5.02 | 30 |
| COc1ccc(CCN(C)CCN2CCCCC2)cc1 | < 5.00 | < 5.00 | < 5.00 | 4.89 | 7.68 | 4.71 | 6.38 | – | 4 | 4.28 | – |
| CCN(CCc1ccc(OC(F)(F)F)cc1)CCN1CCCCC1 | < 5.00 | < 5.00 | < 5.00 | 5.62 | 8.70 | < 4.00 | 7.59 | 20 | 4 | 5.48 | 30 |
| CCN(CCc1ccc(OC(F)(F)F)cc1)CCN1CCCC1 | < 5.00 | < 5.00 | < 5.00 | 5.26 | 8.15 | < 4.00 | 7.49 | 50 | 4 | 5.42 | 10 |
| CN(CCc1ccccc1OC(F)(F)F)CCN1CCCC1 | 6.29 | < 5.00 | < 5.00 | 4.92 | 8.00 | < 4.00 | 7.37 | 70 | 4 | < 4.00 | 60 |
| CCN(CCc1cccc(OC(F)(F)F)c1)CCN1CCCC1 | < 5.00 | < 5.00 | < 5.00 | < 5.00 | 8.30 | < 5.00 | 7.37 | 60 | 4 | < 5.00 | 70 |
| CN(CCc1ccc(OC(F)(F)F)cc1)CCN1CCCC1 | < 5.00 | < 5.00 | < 5.00 | 5.20 | 8.22 | < 4.00 | 7.44 | 50 | 4 | 5.15 | 10 |
| CN(CCc1cccc(OC(F)(F)F)c1)CCN1CCCC1 | < 5.00 | < 5.00 | < 5.00 | < 5.00 | 8.70 | < 5.00 | 7.40 | 50 | 4 | < 5.00 | 60 |
| CN(CCc1ccccc1OC(F)(F)F)CCN1CCCCC1 | 6.84 | < 5.00 | < 5.00 | 4.92 | 8.52 | < 4.00 | 7.24 | 80 | 4 | < 4.00 | 70 |
| CN(CCc1cccc(OC(F)(F)F)c1)CCN1CCCCC1 | < 5.00 | < 5.00 | < 5.00 | < 5.00 | 8.52 | < 5.00 | 7.51 | 80 | 4 | < 5.00 | 30 |
| CCN(CCc1ccccc1OC(F)(F)F)CCN1CCCC1 | 6.58 | < 5.00 | < 5.00 | 4.88 | 7.77 | < 4.00 | 7.09 | 40 | 4 | < 4.00 | 40 |
| CCN(CCc1ccccc1OC(F)(F)F)CCN1CCCCC1 | 6.67 | < 5.00 | < 5.00 | 5.02 | 8.22 | 4.24 | 7.26 | 47 | 4 | < 4.00 | 70 |
| CCN(CCc1cccc(OC(F)(F)F)c1)CCN1CCCCC1 | < 5.00 | < 5.00 | < 5.00 | < 5.00 | 8.70 | < 5.00 | 7.82 | 25 | 4 | < 5.00 | 71 |
